Measured values: ChEMBL document CHEMBL4190234, “Design, synthesis and anticancer activity of new monastrol analogues bearing 1,3,4-oxadiazole moiety” (Eur J Med Chem, 2017)

Tests used:
Format in all cases: functional
[1] = system: SF-268; test: Growth inhibition of human SF268 cells at 10 uM incubated for 48 hrs by sulforhodamine B assay relative to control; conditions: SF-268, 48 h, read-out: GI
Summary of the method: (§1)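 NCI single-dose screen: cells grown in RPMI 1640 with 5% FBS and 2 mM L-glutamine, plated at 5,000–40,000 cells/well and preincubated 24 h at 37 °C, 5% CO2. Compounds taken from DMSO stock and tested at final 10 µM for 48 h. Cells fixed with TCA, stained with 0.4% SRB, absorbance read at 515 nm. Percentage growth calculated against untreated controls; controls held DMSO at the same dilution.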

[2] = system: HOP-92; test: Growth inhibition of human HOP92 cells at 10 uM incubated for 48 hrs by sulforhodamine B assay relative to control; conditions: HOP-92, 48 h, read-out: GI
Summary of the method: (§2)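 Single-dose screen at 10 μM final: cells in RPMI 1640, 5% FBS, 2 mM L-glutamine, plated 5,000–40,000/well, preincubated 24 h at 37°C, 5% CO2; drug 48 h; adherent cells fixed with 10% TCA, suspension cells with 16% TCA; SRB stain, absorbance 515 nm; percentage growth versus untreated control, with time-zero plates.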

[3] = system: MCF7; test: Growth inhibition of human MCF7 cells at 10 uM incubated for 48 hrs by sulforhodamine B assay relative to control; conditions: MCF7, 48 h, read-out: GI; summary of the method: as §2
[4] = system: SK-MEL-2; test: Growth inhibition of human SK-MEL-2 cells at 10 uM incubated for 48 hrs by sulforhodamine B assay relative to control; conditions: SK-MEL-2, 48 h, read-out: GI; summary of the method: as §1
[5] = system: OVCAR-8; test: Growth inhibition of human OVCAR8 cells at 10 uM incubated for 48 hrs by sulforhodamine B assay relative to control; conditions: OVCAR-8, 48 h, read-out: GI; summary of the method: as §2
[6] = system: BT-549; test: Growth inhibition of human BT549 cells at 10 uM incubated for 48 hrs by sulforhodamine B assay relative to control; conditions: BT-549, 48 h, read-out: GI; summary of the method: as §2
[7] = system: SF-295; test: Growth inhibition of human SF295 cells at 10 uM incubated for 48 hrs by sulforhodamine B assay relative to control; conditions: SF-295, 48 h, read-out: GI; summary of the method: as §1
[8] = system: IGROV-1; test: Growth inhibition of human IGROV1 cells at 10 uM incubated for 48 hrs by sulforhodamine B assay relative to control; conditions: IGROV-1, 48 h, read-out: GI; summary of the method: as §2
[9] = system: MDA-MB-468; test: Growth inhibition of human MDA-MB-468 cells at 10 uM incubated for 48 hrs by sulforhodamine B assay relative to control; conditions: MDA-MB-468, 48 h, read-out: GI; summary of the method: as §2
[10] = system: SNB-75; test: Growth inhibition of human SNB75 cells at 10 uM incubated for 48 hrs by sulforhodamine B assay relative to control; conditions: SNB-75, 48 h, read-out: GI; summary of the method: as §1
[11] = system: HCC 2998; test: Growth inhibition of human HCC2998 cells at 10 uM incubated for 48 hrs by sulforhodamine B assay relative to control; conditions: HCC 2998, 48 h, read-out: GI; summary of the method: as §2
[12] = system: LOX IMVI; test: Growth inhibition of human LOXIMVI cells at 10 uM incubated for 48 hrs by sulforhodamine B assay relative to control; conditions: read-out: GI; summary of the method: as §2
[13] = system: DU-145; test: Growth inhibition of human DU145 cells at 10 uM incubated for 48 hrs by sulforhodamine B assay relative to control; conditions: DU-145, 48 h, read-out: GI; summary of the method: as §2
[14] = system: K562; test: Growth inhibition of human K562 cells at 10 uM incubated for 48 hrs by sulforhodamine B assay relative to control; conditions: K562, 48 h, read-out: GI; summary of the method: as §2
[15] = system: 786-0; test: Growth inhibition of human 786-0 cells at 10 uM incubated for 48 hrs by sulforhodamine B assay relative to control; conditions: 786-0, 48 h, read-out: GI; summary of the method: as §2
[16] = system: MDA-MB-231; test: Growth inhibition of human MDA-MB-231 cells at 10 uM incubated for 48 hrs by sulforhodamine B assay relative to control; conditions: MDA-MB-231, 48 h, read-out: GI; summary of the method: as §2
[17] = system: CCRF-CEM; test: Growth inhibition of human CCRF-CEM cells at 10 uM incubated for 48 hrs by sulforhodamine B assay relative to control; conditions: read-out: GI; summary of the method: as §2
[18] = system: SR; test: Growth inhibition of human SR cells at 10 uM incubated for 48 hrs by sulforhodamine B assay relative to control; conditions: read-out: GI; summary of the method: as §1
[19] = system: OVCAR-4; test: Growth inhibition of human OVCAR4 cells at 10 uM incubated for 48 hrs by sulforhodamine B assay relative to control; conditions: OVCAR-4, 48 h, read-out: GI; summary of the method: as §2
[20] = system: UO-31; test: Growth inhibition of human UO31 cells at 10 uM incubated for 48 hrs by sulforhodamine B assay relative to control; conditions: UO-31, 48 h, read-out: GI; summary of the method: as §1
[21] = system: OVCAR-3; test: Growth inhibition of human OVCAR3 cells at 10 uM incubated for 48 hrs by sulforhodamine B assay relative to control; conditions: OVCAR-3, 48 h, read-out: GI; summary of the method: as §2
[22] = system: NCI-H322M; test: Growth inhibition of human NCI-H322M cells at 10 uM incubated for 48 hrs by sulforhodamine B assay relative to control; conditions: read-out: GI; summary of the method: as §2
[23] = system: A498; test: Growth inhibition of human A498 cells at 10 uM incubated for 48 hrs by sulforhodamine B assay relative to control; conditions: A498, 48 h, read-out: GI; summary of the method: as §2
[24] = system: MOLT-4; test: Growth inhibition of human MOLT4 cells at 10 uM incubated for 48 hrs by sulforhodamine B assay relative to control; conditions: MOLT-4, 48 h, read-out: GI; summary of the method: as §2
[25] = system: MDA-MB-435; test: Growth inhibition of human MDA-MB-435 cells at 10 uM incubated for 48 hrs by sulforhodamine B assay relative to control; conditions: MDA-MB-435, 48 h, read-out: GI; summary of the method: as §2
[26] = system: T47D; test: Growth inhibition of human T47D cells at 10 uM incubated for 48 hrs by sulforhodamine B assay relative to control; conditions: read-out: GI; summary of the method: as §1
[27] = system: HL-60(TB); test: Growth inhibition of human HL-60(TB) cells at 10 uM incubated for 48 hrs by sulforhodamine B assay relative to control; conditions: HL-60, 48 h, read-out: GI
Summary of the method: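 Single dose of 10 µM in the NCI ~60-line panel. Cells grown in RPMI 1640 with 5% FBS and 2 mM L-glutamine, plated and pre-incubated 24 h, then exposed 48 h at 37°C under 5% CO2. Suspension cells fixed with TCA (16% final) and stained with sulforhodamine B, A515 read. Reported as percent growth versus untreated control and as GI%.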

[28] = system: NCI-H226; test: Growth inhibition of human NCI-H226 cells at 10 uM incubated for 48 hrs by sulforhodamine B assay relative to control; conditions: NCI-H226, 48 h, read-out: GI; summary of the method: as §2
[29] = system: SF-539; test: Growth inhibition of human SF539 cells at 10 uM incubated for 48 hrs by sulforhodamine B assay relative to control; conditions: SF-539, 48 h, read-out: GI; summary of the method: as §1
[30] = system: HCT-15; test: Growth inhibition of human HCT15 cells at 10 uM incubated for 48 hrs by sulforhodamine B assay relative to control; conditions: HCT-15, 48 h, read-out: GI; summary of the method: as §2

| Structure (SMILES) | inhibition of growth at 10 µM [1] [%] | inhibition of growth at 10 µM [2] [%] | inhibition of growth at 10 µM [3] [%] | inhibition of growth at 10 µM [4] [%] | inhibition of growth at 10 µM [5] [%] | inhibition of growth at 10 µM [6] [%] | inhibition of growth at 10 µM [7] [%] | inhibition of growth at 10 µM [8] [%] | inhibition of growth at 10 µM [9] [%] | inhibition of growth at 10 µM [10] [%] | inhibition of growth at 10 µM [11] [%] | inhibition of growth at 10 µM [12] [%] | inhibition of growth at 10 µM [13] [%] | inhibition of growth at 10 µM [15] [%] | inhibition of growth at 10 µM [16] [%] | inhibition of growth at 10 µM [17] [%] | inhibition of growth at 10 µM [18] [%] | inhibition of growth at 10 µM [19] [%] | inhibition of growth at 10 µM [20] [%] | inhibition of growth at 10 µM [21] [%] | other results |
| --- | --- | --- | --- | --- | --- | --- | --- | --- | --- | --- | --- | --- | --- | --- | --- | --- | --- | --- | --- | --- | --- |
| CCOC(=O)C1=C(C)NC(SCc2nnc(-c3ccc(Cl)cc3)o2)=NC1c1ccc(F)cc1 (centres undefined) | < 10 | 27.8 | 13.3 | < 10 | 11.7 | < 10 | < 10 | 17.1 | 17.1 | < 10 | < 10 | < 10 | < 10 | 10.7 | < 10 | 16.9 | 16.7 | < 10 | 22.2 | < 10 | inhibition of growth at 10 µM [14]: 14.4%; inhibition of growth at 10 µM [22]: < 10%; inhibition of growth at 10 µM [23]: 12.3%; inhibition of growth at 10 µM [24]: 20.4%; inhibition of growth at 10 µM [25]: < 10%; inhibition of growth at 10 µM [26]: 27.1%; inhibition of growth at 10 µM [27]: 23.5%; inhibition of growth at 10 µM [28]: 10.6%; inhibition of growth at 10 µM [29]: < 10%; inhibition of growth at 10 µM [30]: 15.8% |
| CC(=O)C1=C(C)NC(SCc2nnc(-c3ccc(Cl)cc3)o2)=NC1c1ccc(Cl)cc1 (centres undefined) | < 10 | 26.5 | 16.4 | < 10 | 14.5 | 15.1 | < 10 | 23.4 | 10.8 | 28.1 | < 10 | < 10 | < 10 | 12.6 | 27 | 20.9 | 37.8 | < 10 | 43.6 | < 10 | inhibition of growth at 10 µM [14]: 11.1%; inhibition of growth at 10 µM [22]: 12%; inhibition of growth at 10 µM [23]: < 10%; inhibition of growth at 10 µM [24]: 24.4%; inhibition of growth at 10 µM [25]: < 10%; inhibition of growth at 10 µM [26]: 39.5%; inhibition of growth at 10 µM [27]: 40.3%; inhibition of growth at 10 µM [28]: 11.4%; inhibition of growth at 10 µM [29]: < 10%; inhibition of growth at 10 µM [30]: 11% |
| CCOC(=O)C1=C(C)NC(SCc2nnc(-c3ccc(Cl)cc3)o2)=NC1c1ccc(Cl)cc1Cl (centres undefined) | 26.7 | 73.6 | 68 | 40 | 45.8 | 10.3 | 52.8 | 56.1 | 11.6 | 15.9 | 15.5 | 41.7 | 26.9 | 34.8 | 58.3 | 72.8 | 62.1 | 47.3 | 62.8 | 37.2 | inhibition of growth at 10 µM [22]: 21.1%; inhibition of growth at 10 µM [23]: 22.3%; inhibition of growth at 10 µM [24]: 88.8%; inhibition of growth at 10 µM [25]: 31%; inhibition of growth at 10 µM [26]: 52.6%; inhibition of growth at 10 µM [27]: 106%; inhibition of growth at 10 µM [28]: 21%; inhibition of growth at 10 µM [29]: 13.6%; inhibition of growth at 10 µM [30]: 44.7% |
